Laboratory results: ChEMBL document CHEMBL2202955, “Identification of Potent, Selective, Cell-Active Inhibitors of the Histone Lysine Methyltransferase EZH2” (ACS Med Chem Lett, 2012)

Columns and labels:
[1] = molecular target: EZH2/SUZ12/EED/RBBP7/RBBP4; assay: Inhibition of PRC2 complex of FLAG-EZH2, EED, SUZ12, AEBP2 and RbAp48 using histone H3 peptide (21 to 44) as substrate and [3H]SAM after 30 mins; type: protein-complex assay; conditions: read-out: Ki(app)
[2] = molecular target: Histone-lysine N-methyltransferase EZH2 (Homo sapiens, UniProt Q15910); assay: Inhibition of EZH2-mediated nuclear H3K27 methylation in human HCC1806 cells after 72 hrs by immunofluorescence analysis; type: cell-based
In short: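 HCC1806 breast cancer cells were exposed to compound for 72 h. Nuclear H3K27me3 was quantified by an immunofluorescence imaging assay and normalized to total H3. Values are the mean of at least three independent replicates.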

Histone-lysine N-methyltransferase EZH2, sequence (Q15910 whole entry): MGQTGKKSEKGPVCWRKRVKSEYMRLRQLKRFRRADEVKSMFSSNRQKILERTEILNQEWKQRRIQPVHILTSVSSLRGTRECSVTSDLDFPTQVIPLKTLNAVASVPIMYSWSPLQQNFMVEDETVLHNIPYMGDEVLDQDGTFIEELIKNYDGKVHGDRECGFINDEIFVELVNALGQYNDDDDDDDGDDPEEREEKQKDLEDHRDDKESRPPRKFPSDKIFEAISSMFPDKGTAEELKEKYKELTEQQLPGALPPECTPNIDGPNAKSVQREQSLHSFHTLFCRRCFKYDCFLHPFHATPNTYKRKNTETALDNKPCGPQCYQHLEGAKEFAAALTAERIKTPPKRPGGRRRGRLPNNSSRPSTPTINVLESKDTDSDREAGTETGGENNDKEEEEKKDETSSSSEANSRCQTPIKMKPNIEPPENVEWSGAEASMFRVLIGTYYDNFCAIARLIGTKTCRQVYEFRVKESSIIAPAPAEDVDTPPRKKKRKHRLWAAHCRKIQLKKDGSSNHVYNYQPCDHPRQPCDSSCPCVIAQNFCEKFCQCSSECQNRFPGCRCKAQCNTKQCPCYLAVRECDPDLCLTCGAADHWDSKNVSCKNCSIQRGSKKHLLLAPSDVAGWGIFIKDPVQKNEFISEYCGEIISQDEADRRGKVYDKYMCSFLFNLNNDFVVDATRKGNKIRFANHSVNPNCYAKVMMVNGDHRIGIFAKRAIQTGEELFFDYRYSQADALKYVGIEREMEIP

Cc1cc(C)c(CNC(=O)c2cc(C3CC3)cc3c2cnn3C(C)C)c(=O)[nH]1
Ki [1]: 0.074 µM | IC50 [2]: 2.51 µM

Cc1cc(C)c(CNC(=O)c2cc(-c3ccnc(N4CCN(C)CC4)c3)cc3c2cnn3C(C)C)c(=O)[nH]1
Ki [1]: 0.014 µM | IC50 [2]: 2 µM
